A short description of the experiment: inhibitors of GR-EGFP nuclear translocation, primary screen, dynein cargo transport inhibitor project, imaging, high-content, 3617.4 mouse cells (AID 1381). The conditions noted are these: stimulated with dexamethasone, 1 µM. Put shortly: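 Buffer or medium: tetracycline-free induction medium containing charcoal-stripped FBS / Reagent: dexamethasone agonist, 1.0 µM final, for 30 min / Technique: automated 10x imaging of fixed Hoechst-stained cells / Times: induction 48 h, compound 1 h, agonist 30 min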

The mark [1] stands for this setting: measured here: cell count per field, at 20 µM.
[2] abbreviates: measured here: cytoplasmic GR-EGFP intensity, at 20 µM, stronger effect = higher value.
[3] abbreviates: measured here: nuclear GR-EGFP intensity, at 20 µM, stronger effect = lower value.
[4] abbreviates: measured here: cell count per field, at 50 µM.
Where [5] appears, read: measured here: cytoplasmic GR-EGFP intensity, at 50 µM, stronger effect = higher value.
The mark [6] stands for this setting: measured here: nuclear GR-EGFP intensity, at 50 µM, stronger effect = lower value.

The whole screen tested about 220,000 compounds, of which about 1,000 (0.45%) were called active.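 How the source made its calls: active means plate z-score of nuclear minus cytoplasmic receptor signal below a set negative limit, without overly bright fluorescence or cell loss (cut at about -3.5 in these data, passing the limit was not always enough); inactive means the rest, inconclusive results apart.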 Many of the other results were omitted from the sample, so actives are more common in it than they were.

For the molecule `CCCC1NC(=S)NC(C)=C1C(C)=O` (configuration not stated), the z-score by setting is: (at 20 µM, stronger effect = lower value) 0.661 (inactive); under setting [1], 0.486; under setting [2], -0.194; under setting [3], 0.234.
Turning to `CC(OC(=O)c1ccccc1N1C(=O)C2C3CCC(C3)C2C1=O)C(=O)c1ccccc1` (configuration not stated), the z-score reads like this: (at 20 µM, stronger effect = lower value) 0.064 (inactive); under setting [1], -1.14; under setting [2], -0.233; under setting [3], -0.118.
`Cc1cc(-c2n[nH]c(=S)n2/N=C/C(Br)=C/c2ccccc2)n[nH]1`: the z-score (at 20 µM, stronger effect = lower value) was -4.43 (active); the z-score under setting [1] is -1.17; the z-score under setting [2] was 0.939; the z-score under setting [3] is -2.57.
`Cn1c(=O)c([N+](=O)[O-])c(Oc2ccccc2)c2ccccc21`: the z-score runs as follows: (at 20 µM, stronger effect = lower value) -6.51 (active); under setting [1], 0.669; under setting [2], 1.62; under setting [3], -2.76.
The like results for `O=C(Nc1ccccc1Cl)c1ccc2nsnc2c1` were, in that order, -0.891 (inactive), 0.488, -0.235 and -0.5.
On to `COc1cccc(-c2ccc(SCC(=O)N3CCN(c4ccccc4)CC3)nn2)c1`, for which the z-score is 1.32 (inactive) (at 20 µM, stronger effect = lower value); -1.03 under setting [1]; -0.273 under setting [2]; 1.04 under setting [3].
The matching figures for `Cc1ccc(O)c(CCc2ccccc2)n1`: 0.491 (inactive), -0.946, -0.202 and 0.586.
`CCN(CC)c1ccc2c(Nc3ccccc3)c(C=O)c(=O)oc2c1`: the z-score is, setting by setting: (at 20 µM, stronger effect = lower value) 1.78 (inactive); under setting [1], -1.59; under setting [2], 1.04; under setting [3], 1.54.
The like results for `Cc1cccc(-n2cc(CN3CCN(C(=O)c4ncn[nH]4)CC3)c(-c3cccc(F)c3)n2)c1` were, in that order, 0.856 (inactive), -0.858, -0.164 and 0.386.
As for `O=C(Nc1ccc(F)cc1)C1CCN(C(=O)c2ccc([N+](=O)[O-])cc2)CC1`, the z-score is -0.907 (inactive) (at 20 µM, stronger effect = lower value); 0.228 under setting [1]; 0.208 under setting [2]; -0.321 under setting [3].
Take `COc1ccccc1NC(=O)c1ccc(C)s1`: the z-score runs as follows: (at 50 µM, stronger effect = lower value) 0.335 (inactive); under setting [4], -0.862; under setting [5], -0.265; under setting [6], 0.226.
As to `CS(=O)(=O)c1ccc(Cl)c(NC(=O)Nc2ccccc2)c1`, the z-score was 1.27 (inactive) (at 20 µM, stronger effect = lower value); -0.472 under setting [1]; -0.245 under setting [2]; 0.728 under setting [3].
On to `O=C(Nc1ccc(F)cc1)c1cccnc1N1CCOCC1`, for which the z-score is 0.0462 (inactive) (at 50 µM, stronger effect = lower value); 1.37 under setting [4]; -0.00933 under setting [5]; 0.174 under setting [6].
`O=C(NNC(=O)c1ccccc1[N+](=O)[O-])Nc1ccccc1C(F)(F)F`: the z-score was -1.96 (inactive) (at 20 µM, stronger effect = lower value); 0.934 under setting [1]; -0.0968 under setting [2]; -0.966 under setting [3].
Consider `COCCN(Cc1nc(-c2ccc(C(F)(F)F)cc2)no1)C(C)C`, for which the z-score by setting is: (at 20 µM, stronger effect = lower value) -0.214 (inactive); under setting [1], 0.527; under setting [2], -0.267; under setting [3], 0.0742.
The like results for `CC1CCN(C(=O)c2ccc(S(=O)(=O)Cc3cc(F)ccc3F)c([N+](=O)[O-])c2)CC1` were, in that order, -3.71 (active), -1.15, 0.395 and -2.24.
The matching figures for `CCOc1ccc(Br)cc1S(=O)(=O)Nc1cccc(S(=O)(=O)N(CC)CC)c1`: -0.331 (inactive), 0.488, -0.167 and -0.464.
The like results for `COc1ccccc1NS(=O)(=O)N(C)C` were, in that order, -0.0864 (inactive), 0.4, -0.101 and 0.17.
Turning to `COc1ccc(Cl)cc1CSc1ncn[nH]1`, the z-score by setting is: (at 20 µM, stronger effect = lower value) 1 (inactive); under setting [1], -0.49; under setting [2], -0.24; under setting [3], 0.812.
The matching figures for `O=C(CCl)Nc1cccc(CP(=O)(c2ccccc2)c2ccccc2)c1`: -3.86 (active), 0.102, 0.338 and -1.58.
The like results for `O=C(Nn1c(SCc2ccc([N+](=O)[O-])cc2)nc2ccccc2c1=O)c1ccc(F)cc1` were, in that order, -0.621 (inactive), 3.84, -0.327 and -0.596.
The like results for `O=[N+]([O-])c1cccc(-c2nnc3c4ccccc4c4ccccc4n23)c1` were, in that order, -0.00649 (inactive), 0.483, 1.22 and 0.469.
With `CC(=O)Nc1ccc(S(=O)(=O)NCC(=O)OCc2cc(=O)oc3ccc4ccccc4c23)cc1`, the z-score was 0.304 (inactive) (at 20 µM, stronger effect = lower value); -0.781 under setting [1]; -0.141 under setting [2]; -0.169 under setting [3].
As for `CSC1=N/C(=C\c2ccc3c(c2)OCO3)C(=O)S1`, the z-score is, setting by setting: (at 50 µM, stronger effect = lower value) -0.0628 (inactive); under setting [4], -0.123; under setting [5], -0.227; under setting [6], -0.89.
For `CCCCCCc1cc2cc(-c3nnc(-c4cccc(OC)c4)o3)c(=O)oc2cc1O`, the z-score runs as follows: (at 50 µM, stronger effect = lower value) -2.6 (inactive); under setting [4], -0.146; under setting [5], 22.1; under setting [6], 2.79.
Consider `Cc1ccccc1NC(=S)Nc1cccc([N+](=O)[O-])c1`, for which the z-score is -0.523 (inactive) (at 20 µM, stronger effect = lower value); -0.0166 under setting [1]; -0.193 under setting [2]; -0.37 under setting [3].
The matching figures for `Cc1ccc(C(C)NC(=O)Cn2nc(C)c([N+](=O)[O-])c2C)cc1` (configuration not stated): -0.784 (inactive), 0.727, -0.261 and -0.607.
For the molecule `O=C1C=CC(=O)N1c1ccc(N2CCCCC2)cc1`, the z-score (at 20 µM, stronger effect = lower value) is -4.11 (active); the z-score under setting [1] came to -2.21; the z-score under setting [2] is 2.18; the z-score under setting [3] is -1.81.
The like results for `COc1ccc(CCc2nnc(CCC(=O)NCc3cnn(-c4ccccc4C)c3)o2)cc1` were, in that order, 1.76 (inactive), -1.6, -0.0906 and 1.43.
With `C[C@H](NC(=O)OC(C)(C)C)c1nnc(SCC(N)=O)o1`, the z-score is, setting by setting: (at 20 µM, stronger effect = lower value) 0.077 (inactive); under setting [1], -0.312; under setting [2], -0.175; under setting [3], 0.307.
For `O=C1/C(=C\c2cccnc2)CN(Cc2ccccc2)C/C1=C\c1cccnc1`, the z-score (at 20 µM, stronger effect = lower value) was -3.59 (active); the z-score under setting [1] worked out at -0.00204; the z-score under setting [2] was found to be 0.672; the z-score under setting [3] is -2.16.
The like results for `CCC1(CC)NC(=O)N(CC(=O)OCC(=O)NC(=O)c2ccccc2)C1=O` were, in that order, -0.1 (inactive), 1.43, -0.273 and 0.236.
The like results for `Nn1cnnc1N/N=C/c1cc([N+](=O)[O-])c(Cl)cc1Cl` were, in that order, 0.859 (inactive), -0.348, 0.536 and 0.371.
The matching figures for `COC(=O)C(C(=O)Nc1cccc(Cl)c1C)C1CCCC1` (configuration not stated): 0.289 (inactive), 0.616, 0.0155 and -0.208.
On to `Cc1cccc(C)c1NC1=NC(=S)N(c2ccc(N(C)C)cc2)C1(C)C`, for which the z-score was 1.25 (inactive) (at 20 µM, stronger effect = lower value); 0.0641 under setting [1]; -0.0144 under setting [2]; 0.985 under setting [3].
The matching figures for `CCN(CC)c1ccc2cc(C(=O)O)c(=O)oc2c1`: 0.513 (inactive), -0.14, -0.259 and 0.0952.
The like results for `CSc1nc2c(c(=O)[nH]1)C(c1cccc(Cl)c1Cl)CC(=O)N2` (configuration not stated) were, in that order, -0.956 (inactive), 0.453, -0.232 and -0.546.
As for `COc1ccc(-c2csc3nc(-c4ccccc4F)oc(=O)c23)cc1OC`, the z-score was -3.75 (active) (at 20 µM, stronger effect = lower value); -0.574 under setting [1]; 0.603 under setting [2]; -1.45 under setting [3].
With `O=C(CC(NC(=O)c1ccccc1)c1ccccc1)Nc1ccc(F)c(F)c1` (configuration not stated), the z-score reads like this: (at 20 µM, stronger effect = lower value) -0.729 (inactive); under setting [1], 0.477; under setting [2], -0.215; under setting [3], -0.567.
Consider `COC(=O)c1cc(C(=O)N(Cc2ccccc2)c2ccccn2)cc([N+](=O)[O-])c1`, for which the z-score reads like this: (at 20 µM, stronger effect = lower value) -0.154 (inactive); under setting [1], -0.0688; under setting [2], -0.223; under setting [3], -0.31.
The matching figures for `CCOc1cc(N2CCOCC2)c(OCC)cc1NC(=O)C1=NN(c2cccc(C)c2)C(=O)CC1`: 0.424 (inactive), 0.873, -0.249 and -0.0907.
Turning to `CC1(C)CCSC(/C=C/c2ccccc2)=N1`, the z-score (at 20 µM, stronger effect = lower value) was -6.85 (active); the z-score under setting [1] turned out to be 1.01; the z-score under setting [2] worked out at 1.09; the z-score under setting [3] is -2.95.
The like results for `CN(CCc1ccccn1)C(=O)CCC1CCCN(Cc2ccccc2OC(F)F)C1` (configuration not stated) were, in that order, -0.0542 (inactive), 0.0326, -0.306 and 0.247.
